SENP7 block – SENP7 protease inhibition. recombinant SENP7, Z-RLRGG-aminoluciferin luminescence, 40 min. Q9BQF6. inhibition, % at 5 µM. hit rate 1.5% among 330,000;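 active = inhibition above about 50% at the single test dose, limit read from the data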;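 also: plate controls were DMSO with enzyme for no effect and no enzyme buffer wells for full effect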
SENP8 block-1 – inhibitors of human SENP8 protease | Q96LD8 | recombinant SENP8, Nedd8 substrate fluorescence | hit rate 0.64% among 360,000 | inhibition, % at 20 µM; in the data active = inhibition mostly above about 40%, no sharp cut-off; inactive = mostly below about 27%
Target sequence (Q96LD8 whole entry, looked up): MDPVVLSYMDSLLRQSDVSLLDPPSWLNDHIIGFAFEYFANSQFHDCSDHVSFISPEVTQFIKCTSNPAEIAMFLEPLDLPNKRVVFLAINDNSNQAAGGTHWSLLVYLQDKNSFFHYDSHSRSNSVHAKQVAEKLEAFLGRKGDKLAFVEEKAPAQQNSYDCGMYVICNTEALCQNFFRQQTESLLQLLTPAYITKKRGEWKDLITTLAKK
SENP1 inh – inhibitors of human SENP1 SUMO protease catalytic domain; hit rate 0.21% among 360,000; inhibition, % at 10 µM; recombinant SENP1 catalytic domain, CyPet-SUMO1-YPet FRET cleavage;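 active = inhibition at least 30% at 10 µM, raw YFP signal under a set limit, fluorescence ratio 0.5 to 1.5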;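 also: 0% = enzyme with DMSO and 100% = no enzyme wells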
Target sequence (Q9P0U3 419-644 limits assumed): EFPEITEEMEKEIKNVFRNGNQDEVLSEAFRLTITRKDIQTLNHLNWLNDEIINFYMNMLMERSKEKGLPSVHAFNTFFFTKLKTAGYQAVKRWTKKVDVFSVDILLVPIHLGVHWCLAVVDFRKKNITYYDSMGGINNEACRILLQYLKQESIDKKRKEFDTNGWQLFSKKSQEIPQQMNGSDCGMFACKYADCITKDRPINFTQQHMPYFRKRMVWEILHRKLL
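material = recombinant human SENP1 catalytic domain, His6-tagged | quantity = 20 pM enzyme | reagent = 25 nM SUMO1 FRET substrate | compound dosing = 10 µM single point, 0.5% DMSO | timing = 50 min enzyme reaction, room temperature, light-protected | detection = FRET, CFP and YFP emission | control set = no-enzyme low, enzyme-DMSO high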
SENP8 block-2 – SENP8 protease inhibition. hit rate 1.2% among 330,000. AID 2540. inhibition, % at 10 µM. purified SENP8, Z-RLRGG-aminoluciferin cleavage, luminescence. Q96LD8; in the data active = inhibition above about 50%
SENP6 inh – inhibitors of human SENP6 protease | inhibition, % at 10 µM | Recombinant SENP6 catalytic domain, aminoluciferin luminescence | hit rate 1.8% among 330,000;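 active = inhibition above about 50% at the single tested dose, limit read from the data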;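 also: plate controls were DMSO wells with enzyme for no effect and DMSO wells lacking enzyme for full effect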
SENP8 conf – human SENP8 inhibition, confirmed; shares compounds with SENP7 block; Recombinant SENP8, Z-RLRGG-aminoluciferin luminescence, 60 min; inhibition, % at 12.5 µM; hit rate 40% among 6,200;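 active = mean inhibition across replicates above about 50%, limit read from the data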
SENP6 conf – confirmation of human SENP6 protease inhibitors | shares compounds with SENP7 block | recombinant SENP6, Z-RLRGG-aminoluciferin luminescence | inhibition, % at 12.5 µM | hit rate 58% among 6,200 | AID 488915
SENP7 conf – human SENP7 inhibition, confirmed; hit rate 69% among 6,200; recombinant SENP7, Z-RLRGG-aminoluciferin luminescence, 40 min; inhibition, % at 12.5 µM; shares compounds with SENP7 block
Casp3 SENP sel – selectivity test for SENP inhibitors: human caspase-3 inhibition; shares compounds with SENP7 block; purified caspase-3, Z-DEVD-aminoluciferin luminescence, 60 min; inhibition, % at 12.5 µM; hit rate 60% among 6,200; AID 488918;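 active = mean inhibition above about 50%, limit read from the data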;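 also: plate controls were enzyme with DMSO for no effect and wells without caspase-3 for full effect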
Target sequence (P42574 28-227 limits assumed): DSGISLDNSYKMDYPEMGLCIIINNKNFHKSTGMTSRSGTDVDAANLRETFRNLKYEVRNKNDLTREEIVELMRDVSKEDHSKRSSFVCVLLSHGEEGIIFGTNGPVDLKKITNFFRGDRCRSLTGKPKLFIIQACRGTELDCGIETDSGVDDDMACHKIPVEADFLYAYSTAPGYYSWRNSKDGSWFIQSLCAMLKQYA
Luc interf – counter-screen for SENP inhibitors: luminescence interference; Pre-incubated SENP8/Z-RLRGG-aminoluciferin, luciferase luminescence interference; hit rate 39% among 6,200; shares compounds with SENP7 block; AID 488919; inhibition, % at 12.5 µM;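 active = mean inhibition above about 50% when retested at one dose, limit read from the data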;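 also: plate controls were DMSO wells with completed reaction for no effect and substrate without enzyme for full effect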
Active calls of the source: *; i = inactive; . = not tested or not shown. In the library only some 2.5% were active in any assay of this set; here they are far more common.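 The calls were made as follows, unless noted: active = mean inhibition above about 50% in the one-dose retest (limit read from the data); inactive = the rest.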

SMILES | SENP7 block | SENP8 block-1 | SENP1 inh | SENP8 block-2 | SENP6 inh | SENP8 conf | SENP6 conf | SENP7 conf | Casp3 SENP sel | Luc interf
O=C(N/N=C/c1cc([N+](=O)[O-])ccc1O)c1cc(-c2ccccc2)nc2ccccc12 | -1 | 1 | -30 | -11 | 3 | . | . | . | . | .
Cc1ccc(C(=O)Nc2scc(-c3ccccc3)c2C(=O)O)o1 | 57* | -253 | 1 | 66* | 50 | 86* | 85* | 96* | 92* | 82*
CN1C(=O)c2ccc(NC(=S)NC(=O)C(C)(C)C)cc2C1=O | -8 | -28 | 14 | -12 | -11 | . | . | . | . | .
CS(=O)(=O)c1ccc2nc(NC(=O)c3cc4ccccc4o3)sc2c1 | 54* | i | -1 | 52* | 83* | 17 | 14 | 41 | 34 | 6
COc1cccc(/C=N/NC(=O)CNC(=O)C(c2ccccc2)c2ccccc2)c1O | 4 | -267 | -19 | 43 | 52* | 38 | 44 | 63* | 59* | -3
O=C1c2ccccc2S(=O)(=O)c2cc(C(=O)N(c3ccccn3)c3ccccn3)ccc21 | -6 | 16 | 0 | -4 | -22 | . | . | . | . | .
CCCCn1c(Cn2nc(C(=O)O)c3ccccc3c2=O)nc2cc(S(N)(=O)=O)ccc21 | -2 | 10 | -3 | 8 | -9 | . | . | . | . | .
Cc1ccc(S(=O)(=O)CCC(=O)OCC(=O)Nc2ccc(N3CCOCC3)cc2)cc1 | 4 | 0 | 2 | -2 | -10 | . | . | . | . | .
CCNc1nc(N)nc(-c2cc(Cl)ccc2O)n1 | 65* | -297 | -21 | 55* | 83* | 72* | 69* | 90* | 44 | 10
O=C(Nc1ccccc1C(=O)Nc1ccc(Br)cn1)c1ccccc1Cl | 0 | -11 | 0 | -5 | -7 | . | . | . | . | .
Cc1ccccc1N=Cc1cccc(O)c1O | 2 | 24 | 12 | -5 | 14 | . | . | . | . | .
COc1ccc(N/C=C/C(=O)c2ccc(Cl)cc2)cc1 | 43 | -12 | -25 | -13 | -6 | . | . | . | . | .
COc1cccc(NC(=O)NCc2ccccn2)c1 | -7 | 9 | 0 | -4 | 0 | . | . | . | . | .
Cc1ccc(C)c(NC(=O)CSc2nnc(C3CCCCC3)o2)c1 | 0 | 16 | 4 | 0 | -8 | . | . | . | . | .
Nc1c(C(=O)NCc2ccc3c(c2)OCO3)c2nc3ccccc3nc2n1CCCN1CCOCC1 | 4 | -277 | -24 | 91* | 92* | 10 | 8 | -3 | 3 | -5
COc1ccc(C2C(C#N)=C(N)N(c3ccccc3C#N)C3=C2C(=O)CCC3)cc1CN1CCCC1 (centres undefined) | -9 | 19 | 2 | -6 | -5 | . | . | . | . | .
Cc1cc(C)nc(N(C#N)Cc2ccccc2C)n1 | 96* | 25 | 1 | 0 | -9 | -7 | 0 | -3 | -2 | -2
O=C(N/N=C/c1ccc(O)cc1)c1cccc(N/N=C/c2ccc(O)cc2)c1 | 22 | -32 | -2 | 15 | 52* | 6 | -11 | 25 | 25 | 32
NC(=O)c1ccccc1N/C=C/C(=O)c1ccc(Cl)cc1 | 93* | i | -56 | 64* | 84* | 48 | 78* | 76* | 90* | 29
O=C(Nc1nc2c(s1)CCCC2)c1ccc(Br)s1 | 53* | -43 | 1 | 44 | 60* | 9 | 49 | 86* | 44 | 49
Cn1nc(-c2ccc(Cl)cc2)cc1NC(=O)CSCC(=O)O | 4 | 16 | 3 | 2 | -2 | . | . | . | . | .
C/C(=N/N=C/c1ccccc1O)c1ccccc1O | 86* | 17 | 18 | 55* | 60* | 19 | 30 | 30 | 26 | 10
CSc1ccccc1-c1nnc(-c2ccccc2)o1 | 83* | -212 | -2 | 74* | 84* | 66* | 81* | 96* | 78* | 62*
CCCCCCOc1ccc(C(=O)O)cc1 | 5 | 15 | 1 | 0 | 6 | . | . | . | . | .
COC(=O)c1cnc(SCC(=O)c2ccccc2)n1C | 79* | 13 | 2 | 71* | 83* | 79* | 77* | 93* | 92* | 80*
SMILES | SENP7 block | SENP8 block-1 | SENP1 inh | SENP8 block-2 | SENP6 inh | SENP8 conf | SENP6 conf | SENP7 conf | Casp3 SENP sel | Luc interf
O=C(N/N=C/c1ccc([N+](=O)[O-])cc1)c1[nH]ncc1Br | 85* | 20 | -1 | 72* | 86* | -4 | 9 | 48 | 88* | 15
COc1ccc(NC(=O)c2cc(-c3ccccc3Cl)no2)cc1 | -1 | 14 | 1 | 1 | -3 | . | . | . | . | .
Cc1ccccc1-c1cc(-c2ccccc2O)on1 | 97* | -1 | 1 | 81* | 91* | 95* | 96* | 100* | 84* | 93*
Clc1cccc(-c2nnc(-c3ccccc3)o2)c1 | 94* | 5 | 0 | 92* | 95* | 93* | 97* | 102* | 94* | 94*
COc1ccccc1C(=O)Nc1nc2ccc(S(C)(=O)=O)cc2s1 | 13 | -87 | -2 | -14 | -20 | . | . | . | . | .
O=C(COC(=O)c1cccs1)Nc1cccc(S(=O)(=O)NC2=NCCCCC2)c1 | 5 | 12 | 0 | -3 | -6 | . | . | . | . | .
Cc1cccc(C(=O)N2CCNC(=O)C2CC(=O)Nc2cccc(Cl)c2)c1 (centres undefined) | -5 | 7 | 2 | -9 | -14 | . | . | . | . | .
Cc1nnc(NC(=O)c2ccc3ccccc3c2)s1 | 58* | -20 | -1 | -1 | 12 | -5 | -2 | -1 | 12 | -2
O=C(CCCC(=O)N/N=C\c1ccccn1)N/N=C\c1ccccn1 | 4 | 5 | 1 | -1 | -2 | . | . | . | . | .
O=c1oc(-c2cccs2)nc2sc3c(c12)CCCCC3 | 5 | 9 | -58 | 39 | 55* | 15 | 9 | 2 | 24 | 6
CCN(CC)Cc1cc(C(=O)O)c(C)o1 | 1 | 6 | 3 | -5 | -13 | . | . | . | . | .
Cc1ccc2oc(C(=O)N3CCN(Cc4ncccc4C)CC3)c(C)c2c1 | -4 | 11 | -2 | 0 | 10 | . | . | . | . | .
O=c1oc(-c2ccccc2)nc2sc3c(c12)CCCC3 | 96* | -35 | -15 | 92* | 94* | 62* | 48 | 40 | 81* | 33

From PubChem BioAssay
